Sampled rows, rich in hits. Any-hit rate of the full collection: about 4%.
KCNQ1 block – human KCNQ1 channel inhibition | 310,000 tested, 1.3% active | CHO-K1 KCNQ1, FluxOR thallium flux fluorescence; active compounds read high | AID 2642 | B-score at 10 µM | P51787;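 active means compounds whose thallium flux B-score, printed positive for inhibition, exceeds three library SD while starting fluorescence stays within three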;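 further: channel opened by potassium depolarization with thallium stimulus after 20 min compound exposure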
KCNK3 inh – human KCNK3 channel inhibition, primary screen. CHO-KCNK3 thallium flux, FluxOR fluorescence; active compounds read low. B-score at 10 µM. 340,000 tested, 0.84% active. AID 602410;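 active means B-score under library mean minus 4 SD, starting fluorescence ratio at most library mean plus 5 SD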;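 further: more negative B-score means stronger inhibition of thallium flux through KCNK3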
KCNK9 inh – inhibitors of human KCNK9 two-pore domain potassium channel; Q9NPC2; HEK293 KCNK9, FluxOR thallium flux fluorescence; active compounds read low; B-score at 10 µM; 310,000 tested, 1.2% active; AID 488922;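 active means ratio B-score over 3 SD below the library mean, with starting fluorescence within 5 SD of its mean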;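 further: negative B-score means less thallium flux so channel inhibition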
PHOSPHO1 inh – inhibitors of human PHOSPHO1 phosphatase; recombinant PHOSPHO1, absorbance phosphatase assay; inhibition, % at 13.3 µM; 290,000 tested, 1.1% active; in the data active means inhibition above about 60%
KCNQ1 act – potentiators or activators of human KCNQ1 potassium channel. CHO-K1 KCNQ1, thallium flux FluxOR fluorescence; active compounds read high. B-score at 10 µM. 310,000 tested, 0.35% active. AID 2648;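 active means fluorescence ratio B-score, a plate-corrected score, at least three library SD, with initial intensity B-score within 5 SD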
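Assay system: CHO-K1 cells stably expressing KCNQ1; Medium: assay buffer with matched DMSO; Also added: K+/Tl+ depolarizing stimulus; Dosing: single dose; Timing: dye 90 min, compound 20 min, room temperature; Measured by: kinetic FluxOR thallium fluorescence, 10-s 1-Hz baseline, 110-s post-stimulus read; Read-out: peak-minus-minimum fluorescence over initial fluorescence, negative-control normalized, B-scored.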
hERG rescue – shields human hERG channel from block by proarrhythmic agents; Q12809; CHO-hERG, FluxOR thallium flux, dofetilide IC70 present; activation (rescue from dofetilide block), less the hit threshold, % at 10 µM; 310,000 tested, 0.51% active;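 active means activation above the mean of controls blocked by dofetilide plus 5 SD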;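 further: thallium influx through hERG after potassium depolarization seen as dye fluorescence rise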
Starred values were filed as active, the others as inactive; i = inactive; x = no result shown.

SMILES	KCNQ1 block	KCNK3 inh	KCNK9 inh	PHOSPHO1 inh	KCNQ1 act	hERG rescue
Cc1cc(=O)cc(C)n1-c1ccc(F)cc1F	i	i	i	-48	i	6.6*
Cc1ccccc1NC(=O)CN1C(=O)S/C(=C\c2ccc(-c3cccc(C(=O)O)c3C)o2)C1=O	i	i	i	39	i	11*
CC1CCN(c2ccc(NC(=S)NC(=O)c3ccco3)cc2)CC1	i	i	i	-44	i	-2
O=C(OCc1nc2ccc(Cl)cc2n1CCO)c1ccc(O)cc1	i	i	i	-32	i	0
Cc1c(-c2ccccc2)sc(N)c1C(=O)N1CCOCC1	i	i	i	74*	i	-9
CN(C)NC(=S)NC(=O)C12CC3CC(CC(C3)C1)C2	i	i	i	12	i	-8
COc1ccc(C2CC(c3ccc([N+](=O)[O-])cc3)=NN2C(=O)c2ccccc2)cc1OC (centres undefined)	i	i	-7*	-10	i	-4
Cc1nc2cc3nc(C)sc3cc2s1	i	i	i	68*	i	-5
COc1cc(/C=N/NS(=O)(=O)c2ccc(C)c([N+](=O)[O-])c2)ccc1O	i	i	i	13	i	-8
Cc1ccc(S(=O)(=O)N2CCN(C(=O)[C@H](Cc3ccccc3)NC(=O)c3ccco3)CC2)cc1	x	i	x	x	x	x
CC(C)CCn1c(=S)[nH]c2ncccc2c1=O	i	i	i	19	10*	9.9*
NC(=O)NC(=O)C(Nc1ccc2c(c1)CCC2)c1ccccc1 (centres undefined)	i	i	i	22	i	-9
CCCCNC(=O)CC1Nc2ccccc2NC1=O (centres undefined)	i	i	i	-4	i	-5
Cc1cccc(-c2n[nH]c(=S)n2C)c1	i	i	i	-32	i	-5
CC(=O)Nc1ccc(Sc2ncccc2C(=O)Nc2ccc(F)cc2)cn1	i	i	i	62*	i	-2
CCC(=O)N1CCN(c2ccc(NC(=O)c3ccc(C#N)cc3F)cc2Cl)CC1	i	i	i	34	i	-7
Cc1cccc(OCC(=O)NCc2cc(C)nc3ccccc23)c1	i	i	i	-12	i	-12
Cc1nc(N2CCOCC2)[nH]c(=O)c1C(O)C(Cl)(Cl)Cl (centres undefined)	i	i	i	-2	i	-8
Cc1cc(NCCCn2ccnc2)n2nc(C)c(-c3ccccc3)c2n1	6*	i	i	8	i	-15
O=C(CCNC(=O)C1CCN(S(=O)(=O)c2ccc(F)cc2)CC1)NCCc1ccc(Cl)cc1	i	i	i	64*	i	-8
COc1ccccc1C(=O)n1nc(-c2ccccc2)nc1NCc1ccco1	i	i	-7.7*	-10	i	-14
Cc1ccc(S(=O)(=O)NCC2CCCO2)cc1 (centres undefined)	i	i	i	35	i	-3
Cc1sc2nc(SCC(=O)Nc3cccc(C(=O)O)c3)[nH]c(=O)c2c1C	x	i	x	x	x	x
Cc1ccc(S(=O)(=O)N2CCCC(CCC(=O)NCc3ccccc3F)C2)s1 (centres undefined)	i	i	-8*	34	i	-3
O=C(/C=C/c1ccccc1)NC(NC(=S)Nc1ccc(Cl)cc1)C(Cl)(Cl)Cl (centres undefined)	i	i	i	6	i	-9
N/C(=N\OC(=O)c1ccc2ccccc2c1)c1ccccn1	i	i	i	33	i	-7
N#CCSc1nc(-c2ccccc2)cs1	i	i	i	33	i	-2
C=CCN(C(=O)Cn1c(C(=O)OC)cc2oc(C)cc21)c1ccccc1	i	i	i	74*	i	-2
COCCNC(=O)c1cccc(Nc2nc(-c3ccccc3)c3cc(Cl)ccc3n2)c1	i	i	-6.8*	-21	i	-7

Screening results deposited in PubChem by several laboratories.
